Screening data deposited in PubChem BioAssay by several laboratories.
NPY Y1 blocker – NPY-Y1 receptor antagonists, primary screen, cell-based | actives 1% (n = 200,000) | inhibition, % at 3.6 µM | Neuropeptide Y receptor type 1 (Homo sapiens), P25929 | HEK293-CNG Y1 cells, membrane potential fluorescence; NPY at EC95, then isoproterenol;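 active = inhibition above the campaign mean inhibition of all tested compounds plus 3 SD, cut at about 20% in these data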;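 note: 0% = DMSO wells given NPY plus isoproterenol and 100% = isoproterenol alone without NPY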
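Material: HEK293 cells co-expressing NPY Y1 receptor and cyclic-nucleotide gated channel. Timing: compound incubation 1 h at room temperature, readout 45 min post-stimulation. Signal: fluorescence, membrane potential probe.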
Measles CPE – compounds protecting cells from measles virus cytopathic effect, primary screen, measles RdRp inhibitor project, single point, MLSMR library, absorbance; Measles virus-infected cells, CPE protection; protection (pct of control), % at 4 µM; actives 1.5% (n = 140,000); AID 841, 2007; in the data active = protection mostly above about 24%, no sharp cut-off; inactive = mostly below about 26%
NPY-Y2 antag – NPY-Y2 receptor antagonists, primary screen, cell-based. Neuropeptide Y receptor type 2 (Homo sapiens), P49146. NPY-Y2 expressing cells, antagonist mode. inhibition, % at 2.7 µM. actives 0.99% (n = 140,000); in the data active = inhibition above about 17%;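 note: 0% = vehicle with agonist challenge and 100% = reference antagonist with challenge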
NPY2 pot ag – NPY-Y2 potentiators or agonists, primary screen, cell-based; actives 0.45% (n = 220,000); activation, % at 3.6 µM; Neuropeptide Y receptor type 2 (Homo sapiens), P49146; AID 1359, 2008; cells expressing NPY-Y2, potentiator/agonist read-out; in the data active = activation above about 27%;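 note: cells stimulated with NPY near EC25 plus isoproterenol at EC100; 0% = vehicle plus submaximal agonist and 100% = vehicle plus saturating agonist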
NPY1 pot ag – NPY-Y1 receptor potentiators or agonists, primary screen, cell-based; NPY-Y1 expressing cells, potentiator/agonist activation; actives 0.37% (n = 220,000); activation, % at 3.6 µM; Neuropeptide Y receptor type 1 (Homo sapiens), P25929; in the data active = activation above about 33%, passing the limit was not always enough;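 note: cells stimulated with NPY at EC10 then isoproterenol at EC100; 0% = low agonist plus stimulus and 100% = saturating agonist plus stimulus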
MDM2 E3 inh – MDM2-luciferase reporter signal enhancers, primary screen, MDM2 E3 ligase inhibitor project, cell-based, luminescence, 1536-well. E3 ubiquitin-protein ligase Mdm2 (Homo sapiens), Q00987. cell-based MDM2 ubiquitination luciferase reporter, 2 h; 0 = plate control, 100 = twice control, blank-subtracted. signal enhancement, % at 5 µM. actives 0.11% (n = 210,000). AID 1230, 2008;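 active = signal enhancement of 30% or more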;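 note: luminescence tracks abundance of the self-degrading MDM2-luciferase fusion protein; higher signal means inhibition of MDM2 E3 ligase activity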
Target sequence (Q00987 whole entry, looked up, the tested form may be a part): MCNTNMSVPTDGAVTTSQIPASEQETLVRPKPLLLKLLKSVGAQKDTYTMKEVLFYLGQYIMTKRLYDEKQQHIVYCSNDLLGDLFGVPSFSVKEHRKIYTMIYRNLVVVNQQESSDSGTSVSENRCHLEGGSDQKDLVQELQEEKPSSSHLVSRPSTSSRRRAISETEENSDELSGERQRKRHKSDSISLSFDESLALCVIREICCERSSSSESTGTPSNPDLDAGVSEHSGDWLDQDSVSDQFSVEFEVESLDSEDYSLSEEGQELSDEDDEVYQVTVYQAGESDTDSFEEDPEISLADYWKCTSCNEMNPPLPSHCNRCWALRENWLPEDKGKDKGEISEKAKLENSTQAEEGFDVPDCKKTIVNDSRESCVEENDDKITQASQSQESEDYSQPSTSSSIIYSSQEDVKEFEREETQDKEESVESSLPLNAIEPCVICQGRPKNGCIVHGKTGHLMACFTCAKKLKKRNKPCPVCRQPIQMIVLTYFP
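Assay system: stable mammalian line carrying autodegrading MDM2–luciferase fusion reporter; Input: 2000 cells in each well; Compound dosing: single-point 5 µM; Schedule: 2 h compound exposure at 37 °C; Signal: SteadyLite luciferase luminescence after 15 min room-temperature reagent incubation; Evaluation: % luminescence enhancement versus blank-corrected plate control mean; Benchmarks: plate controls and plate blanks.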
NPY1 antag ctr – NPY-Y1 receptor antagonists, selectivity check, counter-screen for NPY-Y2 antagonist project, cell-based; inhibition, % at 3.6 µM; cell-based NPY-Y1 antagonism counterscreen; AID 1256, 2008; actives 19% (n = 710); shares compounds with NPY-Y2 antag; in the data active = inhibition above about 20%;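 note: cells challenged with NPY then isoproterenol with cAMP sensed through a CNG channel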
NPY-Y2 ant conf – NPY-Y2 receptor antagonists, retest of hits, confirmation, HEK293-CNG cells, membrane potential fluorescence, triplicate; shares compounds with NPY-Y2 antag; inhibition, % at 2.8 µM; HEK293 NPY-Y2 CNG channel; actives 32% (n = 710); AID 1257, 2008;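 active = mean inhibition of triplicate wells above the hit cutoff set in the primary screen, cut at about 17% in these data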;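 note: 0% = DMSO with NPY challenge and 100% = BIIE0246 high control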
Starred values were filed as active, the others as inactive; · = no result given. Hits are enriched below; roughly 2.8% of the tested compounds scored in any of these assays.

SMILES | NPY Y1 blocker | Measles CPE | NPY-Y2 antag | NPY2 pot ag | NPY1 pot ag | MDM2 E3 inh | NPY1 antag ctr | NPY-Y2 ant conf
CC(C)c1ccc(/C=C/C(=O)NC(=S)Nc2ccc(CN3CCOCC3)cc2)cc1 | 3 | 2 | 21* | -7 | -1 | 3 | 25* | 72*
Cn1nnc2ccccc2c1=O | -5 | · | · | -6 | -20 | -10 | · | ·
Cc1cccc(NC(=O)CSc2nc3ccccc3o2)c1 | 11 | 12 | 22* | -12 | -28 | -1 | 8 | 8
COc1ccccc1CCNCc1ccc(OC)c(OCc2ccccc2)c1 | 3 | 20 | 20* | -36 | -3 | 3 | 8 | 92*
O=C(N/N=C/c1cccc([N+](=O)[O-])c1)c1cc(-c2ccc3c4c(cccc24)CC3)n[nH]1 | -5 | 7 | 0 | 24 | 2 | -7 | · | ·
Cc1ccc(S(=O)(=O)N(C)C)cc1NC(=O)CCNC(=O)c1ccccc1Cl | -3 | 54* | 2 | 6 | 4 | -16 | · | ·
CCCCOc1ccccc1NC(=O)Cn1c(-c2nonc2N)nc2ccccc21 | 7 | 1 | 51* | -1 | -7 | -3 | 50* | 93*
Oc1cccc(-c2nc3ccc4ccccc4c3c3c2CCC3)c1 | 16 | 1 | 30* | -36 | -30 | 0 | 10 | 32*
C=CC(C)Sc1nc2c(c(=O)n(C)c(=O)n2C)n1Cc1ccccc1Cl (stereo unspecified) | 5 | 18 | 18* | 14 | -5 | -15 | -2 | 10
Cc1cc(SCC(=O)c2cccs2)n2nc(C)c(-c3ccccc3)c2n1 | -1 | 60* | -2 | 8 | -8 | -4 | · | ·
Cc1cc(C)n2nnnc2n1 | · | · | · | -16 | 16 | -69 | · | ·
CCN(CC)C(=O)C(=O)c1cccn1-c1cccc(OC)c1C#N | 3 | · | · | -4 | 9 | -3 | · | ·
CN(C)C(=O)C(CCN1CCC(O)(c2ccc(Cl)cc2)CC1)(c1ccccc1)c1ccccc1 | 19 | 20 | 25* | 0 | -39 | · | 15 | 28*
O=S(=O)(Nc1nc2ccccc2[nH]1)c1ccc2ccccc2c1 | 17 | 15 | 19* | -18 | -37 | 5 | 12 | 8
Cc1ccc(CN2CC(C(=O)Nc3cc(S(C)(=O)=O)ccc3Cl)CC2=O)cc1 (stereo unspecified) | 8 | 14 | 0 | -3 | 0 | -9 | · | ·
CCOC(=O)c1ccc(NC(=S)N(CCN2CCCCCC2)Cc2ccco2)cc1 | 9 | · | · | -9 | -19 | 3 | · | ·
O=C(O)CSc1nnc(-c2cccc(S(=O)(=O)N3CCOCC3)c2)n1-c1cccc(Cl)c1 | · | · | · | -18 | -2 | · | · | ·
O=C(CSc1nc2ccccc2o1)c1ccc2c(c1)OCCO2 | 9 | 24 | 22* | -3 | -28 | -12 | 9 | 18*
O=C(N=C1c2ccccc2CN1c1ccc(F)c(Cl)c1)c1cccnc1Cl | -2 | 11 | 6 | 4 | 38 | 8 | · | ·
O=C(Nc1ccc2c(c1)C(=O)NC2=O)c1ccc2ncsc2c1 | -1 | · | · | 5 | -19 | -1 | · | ·
CCCCOc1ccc([N+](=O)[O-])cc1C(=O)O | -2 | · | · | -2 | -11 | -13 | · | ·
